Ab BasE inh: BasE siderophore biosynthesis inhibition; inhibition, % (no concentration beside the values); actives 0.1% (n = 84,000); purified BasE, fluorescence polarization binding displacement; in the data active means inhibition above about 25%, passing the limit was not always enough;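 further: 0% = negative plate control signal and 100% = positive plate control signal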
LANA-nucl inh: LANA-nucleosome interaction inhibition; FITC-LANA1-23 / chicken nucleosome fluorescence polarization; hits give low values; z-score (test concentration not listed); actives 0.3% (n = 51,000);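 active means both repeat wells score below -2 in polarization z-score versus plate sample wells, excluding overly bright wells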
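Material: Purified chicken nucleosomes with FITC-labelled LANA N-terminal peptide (1-23) | Reagent: 50 nM FITC-LANA1-23 probe | Medium: TEN-BT buffer, pH 7.5 | Times: 10–45 min incubation at room temperature | Detection: Fluorescence polarization | Replication: Duplicates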
Active calls of the source: *; x = not tested or not shown; ! = not active in a repeat. A selection: hits, their analogues and other compounds. The true share with any hit is near 0.3%.

SMILES	Ab BasE inh	LANA-nucl inh
CCC(=O)Nc1ccc(C(=O)COc2ncnc3ccccc23)cc1	-3	x
C=CCNCc1cc2cc(OCC)ccc2[nH]c1=O	-1	0.39
CCCCn1c(=O)[nH]c2nc3cc(N=Cc4c(O)n(C)c(=O)n(C)c4=O)ccc3nc2c1=O	3	-0.49
COC(=O)c1sc2nc(-c3ccco3)cc(C(F)(F)F)c2c1N	3	-1.1
O=C(O)c1cccn2nnnc12	0	-2.3*
CCN(CC)C(=O)NCc1ccccn1	3	-0.21
CC(=O)OC[C@H]1O[C@@H](n2cc(Br)c(=O)[nH]c2=O)C[C@@H]1OC(C)=O	-4	1.2
Cc1cc(NCCN(C)C)c2ccccc2n1	3	-2.2*
CSc1c(C#N)c(-c2ccccc2)nn1CC(=O)NN	-2	x
CCOC(=O)N1CCC(NC(=O)CCNC(=O)Cn2ccc3ccccc3c2=O)CC1	2	-0.5
O=C(NCCNc1cccc2ccccc12)c1ccco1	0	x
O=C(CCc1nc2ccccc2c(=O)[nH]1)Nc1ccc(F)cc1	14	x
Cc1cc(NCCNc2ccccc2)c2ccc3ccccc3c2n1	-13	x
Cc1ccc(C(=O)CSc2nc(C)cc(C)c2C#N)cc1	0	-1.4
COC(=O)c1cc(NC(=O)C2CCCN(S(=O)(=O)N3CCC(C)CC3)C2)cc(C(=O)OC)c1 (stereo not given)	1	-1.5
O=c1ccc2cc3c4c(c2o1)CCCN4CCC3	17	-5.2*
Cc1cccc(OCC(=O)N(Cc2ccco2)Cc2ccco2)c1	28*	0.49
Cc1nn(-c2ccccc2)c2sc(C(=O)OCC(=O)Nc3ccccc3)cc12	2	x
Cc1cc(O)c(Cc2c(O)cc(C)n(C)c2=O)c(=O)n1C	1	-2.4*
CC1=CC(=O)C(C(=O)/C=C/c2ccc3c(c2)OCO3)C(=O)O1 (stereo not given)	12	x
CC(=O)N/N=C/c1cc(C(C)C)cc(/C=N/NC(C)=O)c1O	20	-3.9*
CC(C)(C)N/N=C/c1ccc(O)c(O)c1O	5	x
O=c1[nH]c2c(s1)C=Nc1cc3ccccc3cc1N2	23	-2.3*
CCN(CC)c1ccc(NC(=O)c2ccc(OC)c(OC)c2)cc1	-2	0.68
CCN(CC)CCSc1nc2ccc(OC)cc2[nH]1	4	0.34
SMILES	Ab BasE inh	LANA-nucl inh
CCOC(=O)c1ccc2nsnc2c1	0	0.36
O=C1NC(=O)/C(=C\c2cn(Cc3ccccc3F)c3ccccc23)N1	2	x
CCn1c(SC(C)C(=O)NC(N)=O)nc2ccccc2c1=O (stereo not given)	1	x
O=C1c2cccc3c(N4CCOCC4)ccc(c23)C(=O)N1c1ccccc1	13	-3.1*
O=C1CC(=O)c2ccc3c4c(ccc1c24)C(=O)CC3=O	27*	-0.28
O=C(Nc1ccc(N2CCOCC2)cc1)Nc1ccc2nc(-c3ccco3)c(-c3ccco3)nc2c1	3	-0.67
CNc1ccccc1C(=O)NC1CCCCC1	-1	x
O=C(N/N=C/c1c[nH]c2ccccc12)c1cccc(O)c1	21	-0.36
CCCCCn1c(=O)c2ccccc2n2c(Cn3nnc4ccccc4c3=O)nnc12	0	x
CN(CC(=O)Nc1ccc(N2CCOCC2)cc1)CC(=O)Nc1sc2c(c1C#N)CCCC2	2	x
Cc1ccc2oc(=O)n(CCc3noc(-c4cc(C)on4)n3)c2c1	-1	x
C=CCOc1ccc(C(=O)NCC)cc1	1	0.35
O=C(NC1=NCCS1)C1Cc2ccccc2CN1C(=O)c1ccco1 (stereo not given)	2	x
COCc1cc(C)nc(SCC(=O)c2ccc(O)c(O)c2)c1C#N	37*	x
CC(=O)Nc1ccc(N/C(C)=C/C(=O)c2cccnc2)cc1	39*	-0.39
NC(=O)C1CC(=O)N(c2ccccc2)C1 (stereo not given)	0	-0.75
CC(C)(C)CC(C)(C)NC(=O)Nc1cccc(Cl)c1	2	-2*
CCN(Cc1nc2ccccc2c(=O)[nH]1)Cc1nc2cc(C(F)(F)F)ccc2c(=O)[nH]1	-1	x
CC(C)CNc1nc(SCC(N)=O)nc(N(C)C)n1	-1	0.53
O=C(O)c1ccccc1O	-1	0.21
Nc1nnc(-c2cccs2)c(=O)n1N	31*	x
CCCCNC(=O)NC1C2CC3CC(C2)CC1C3 (stereo not given)	26*	0.8
Nn1c(NNC(=O)c2ccccc2)nnc(-c2cccs2)c1=O	2	x
CN1CCN(C(=O)c2ccc3c(c2)S(=O)(=O)c2ccccc2C3=O)CC1	1	x
COC(=O)c1sc2nc3c(c(C(F)(F)F)c2c1N)CN(C(C)=O)CC3	31	-8.1*
SMILES	Ab BasE inh	LANA-nucl inh
Oc1ccc(C2SCCS2)cc1	53*	x
Oc1cc(O)cc(/C=C/c2ccc(O)c(O)c2)c1	86*	-0.39
Cn1c(SCc2ccccc2Cl)nnc1-c1oc2nc(-c3ccccc3)cc(-c3ccco3)c2c1N	-7	-0.26
c1ccc2c(c1)oc1c(NC3CCCC3)ncnc12	-3	0.51
O=C(CCN1C(=O)/C(=C\C=C\c2ccco2)SC1=S)Nc1ccc(C(=O)O)c(O)c1	33*	-0.23
O=C(O)CCc1ccc(-c2ccc(F)cc2)n1CCC(=O)O	2	-2.1*
COc1ccc(N2CCN(C(=O)c3ccccc3OC)CC2)cc1	-3	-0.53
Nc1ccc2c(c1)CCC2=O	2	0.82
Cc1ccnc(SCC(=O)N2CCc3ccccc3C2)n1	40*	x
Cn1ccnc1SCC(=O)c1ccc(NS(C)(=O)=O)cc1	8	x
CCCCSC1=C(C#N)C(=O)NC(c2ccc(OC)cc2)S1 (stereo not given)	4	-0.36
O=C(c1csc(-c2ccccc2)n1)N(Cc1ccccn1)Cc1ccccn1	x	-2*
O=C(CCc1nc2ccccc2c(=O)[nH]1)Nc1ccc2c(c1)CCC2	28*	x
Cc1ccc(C(C(=O)NCc2ccccc2)N(C(=O)c2snc(C(N)=O)c2N)c2ccc3c(c2)OCCO3)o1 (stereo not given)	0	-0.74
CCN(CC)CCCC(C)Nc1c2ccc(Cl)cc2nc2ccc(OC)cc12 (stereo not given)	51	-2.3*!
CN(Cc1cccc(O)c1)C1CCCCC1	2	-0.69
O=C1CCCC2=C1Sc1ccccc1N2	13	-2.7*
NC(c1ccccc1)c1ccccc1	-2	x

Source: PubChem
